Data on one molecule can be found in ChEMBL document CHEMBL4834471 (J Med Chem, 2021).

For data set [1], the system named is Mus musculus. The data set can be described thus: Antiinflammatory activity against ovalbumin-induced airway hyperreactivity in BALB/c mouse assessed as reduction in LTB4 and isomers level in lung tissue at 10 mg/kg, po pretreated with compound for 60 mins prior to ovalbumin stimulation on day 0 and 7 and […] by UPLC-MS/MS analysis. In kind it is functional, organism-based. Summed up:
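Mice gavaged with 10 mg/kg 60 min before ovalbumin sensitization on days 0 and 7. Lung tissue taken on […] and LTB4 plus its isomers quantified as pg/mg lung tissue; n = 5 mice; two-tailed unpaired t-test of log data.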

A short description of data set [2]: Drug concentration in plasma of mouse at 10 mg/kg, po within 1 hr. The format is ADME, organism-based.
A short description of data set [3]: Drug degradation in mouse at 10 mg/kg, po. The format is ADME, organism-based. Conditions: in vivo. Summed up:
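Mice with acute peritonitis dosed orally at 10 mg/kg; plasma compound and metabolite concentrations measured 90 min after administration from extracted chromatograms; n = 8 mice.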

Data set [4] is described as follows: Drug metabolism in human liver-on-chip assessed as compound conjugation with sulfate incubated for 48 hrs by UPLC-MS/MS analysis. The format is ADME, tissue-based. Summed up: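 Liver-on-chip built from differentiated HepaRG cells (hepatocyte-like and biliary-like) with a HUVEC endothelial layer. Loaded with compound at 1 μM and incubated 48 h; compound and metabolites quantified from extracted chromatograms; n = 3 independent experiments.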

For data set [5], the target named is T1, Prostaglandin E synthase (Homo sapiens) (UniProt O14684).
T1 sequence (whole entry): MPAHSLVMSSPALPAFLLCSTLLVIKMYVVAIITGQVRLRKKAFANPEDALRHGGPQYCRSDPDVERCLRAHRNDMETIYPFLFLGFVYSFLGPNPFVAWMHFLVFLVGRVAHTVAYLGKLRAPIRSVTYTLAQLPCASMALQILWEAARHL
The data set can be described thus: Inhibition of mPGES-1 activity in IL-1beta treated human A549 cells assessed as reduction in PGE2 formation at 10 uM using PGH2 as substrate preincubated for 15 mins followed by substrate addition and measured after 1 min. In kind it is cell-based. Conditions: time 16.0 min.

Data set [6] concerns the target T2, Polyunsaturated fatty acid lipoxygenase ALOX12 (Homo sapiens) (UniProt P18054).
T2 sequence (whole entry): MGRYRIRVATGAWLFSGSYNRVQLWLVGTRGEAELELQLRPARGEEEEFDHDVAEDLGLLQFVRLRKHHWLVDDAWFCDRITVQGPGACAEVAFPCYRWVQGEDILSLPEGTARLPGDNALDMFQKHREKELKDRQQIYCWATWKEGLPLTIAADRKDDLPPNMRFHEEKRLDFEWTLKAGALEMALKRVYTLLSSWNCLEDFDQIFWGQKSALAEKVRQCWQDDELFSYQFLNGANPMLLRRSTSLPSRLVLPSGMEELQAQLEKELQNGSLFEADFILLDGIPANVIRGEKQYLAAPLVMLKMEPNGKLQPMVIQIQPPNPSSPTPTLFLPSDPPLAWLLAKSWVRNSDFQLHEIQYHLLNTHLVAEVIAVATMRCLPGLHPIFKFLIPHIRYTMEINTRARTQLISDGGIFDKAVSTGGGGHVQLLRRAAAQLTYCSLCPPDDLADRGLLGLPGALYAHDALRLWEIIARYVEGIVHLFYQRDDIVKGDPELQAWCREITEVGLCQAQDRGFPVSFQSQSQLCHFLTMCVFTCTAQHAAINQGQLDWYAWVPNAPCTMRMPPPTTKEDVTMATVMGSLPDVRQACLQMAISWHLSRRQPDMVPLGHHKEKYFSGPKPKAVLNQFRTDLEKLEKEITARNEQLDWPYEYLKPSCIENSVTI
The data set can be described thus: Inhibition of 12-LOX in human PMNL assessed as reduction in 12-LOX product formation at 10 uM treated with AA and A23187 by RP-HPLC method. In kind it is tissue-based.

Data set [7] concerns the target Prostaglandin G/H synthase 1 (Homo sapiens) (UniProt P23219). The data set is described as follows: Inhibition of COX-1 in human platelets assessed as reduction in 12-HHT formation at 10 uM using arachidonic acid as substrate preincubated for 5 mins followed by substrate addition and measured after 5 mins by RPL-HPLC method. In kind it is tissue-based. Particulars: Platelet, time 10.0 min.

Data set [8] relates to Keratinocyte. The data set can be described thus: Cytotoxicity against human Keratinocytes assessed as reduction in cell viability at 10 to 100 uM after 24 hrs by MTT assay. In kind it is cell-based. Particulars: dose 10-100 µM. For orientation: Formazan colour is commonly taken as a measure of viable cells.
Data set [9] deals with Keratinocyte. The data set can be described thus: Antiinflammatory activity in cytokine cocktail-induced reconstructed human epidermis model assessed as attenuation of epidermal disorganization at 5 to 25 uM after 4 days by HE staining based assay. The format is functional, cell-based. Particulars: dose 5-25 µM, time 4.0 day. The essentials:
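Reconstructed human epidermis exposed to compound and stressed with a cytokine cocktail for 4 days. Readouts: IL-8 in growth medium, H&E morphology, transepidermal water loss, stratum corneum permeability to Lucifer yellow with DAPI nuclear stain, and surface pH. n = 2–3 independent experiments.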

Data set [10] concerns Keratinocyte. The data set is described as follows: Antiinflammatory activity in cytokine cocktail-induced reconstructed human epidermis model assessed as effect on TSLP expression at 5 to 25 uM after 4 days by ELISA. Particulars: dose 5-25 µM, time 4.0 day. The format is functional, cell-based. A general note: ELISA stands for enzyme-linked immunosorbent assay.
For data set [11], the system named is Mus musculus. The data set can be described thus: Antiinflammatory activity in zymosan-induced CD-1 mouse peritonitis model assessed as reduction in LTC4 level at 10 mg/kg, ip preincubated with compound for 30 mins followed by zymosan addition and measured after 30 mins by ELISA. The format is functional, organism-based. Particulars: time 60.0 min. Summed up:
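Compound 10 mg/kg i.p. in zymosan-induced peritonitis; mice killed 30 min after zymosan injection; exudate LTC4 measured by ELISA; statistics by two-tailed unpaired t-test of log data.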

Data set [12] has as its system Mus musculus. The data set is described as follows: Antiinflammatory activity in zymosan-induced CD-1 mouse peritonitis model assessed as reduction in vascular permeability at 10 mg/kg, ip preincubated with compound for 30 mins followed by zymosan addition and measured after 30 mins. In kind it is functional, organism-based. Particulars: time 60.0 min. Summed up:
(§1)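 Zymosan peritonitis with compound 10 mg/kg i.p. Vascular permeability assessed at 30 min after zymosan. Exudate LTB4 (ELISA) and peritoneal immune cell infiltration assessed at 4 h. Two-tailed unpaired t-test of log data.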

Data set [13] concerns Mus musculus. The data set can be described thus: Antiinflammatory activity in zymosan-induced CD-1 mouse peritonitis model assessed as reduction in LTB4 level at 10 mg/kg, ip preincubated with compound for 30 mins followed by zymosan addition and measured after 4 hrs by ELISA. The format is functional, organism-based. Conditions: time 270.0 min. The essentials:
as §1

For data set [14], the system named is Mus musculus. The data set is described as follows: Antiinflammatory activity in zymosan-induced CD-1 mouse peritonitis model assessed as reduction in LTC4 level at 3 mg/kg, po preincubated with compound for 60 mins followed by zymosan addition and measured after 30 mins by ELISA. The format is functional, organism-based. Particulars: time 90.0 min. The essentials: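 Oral dosing at 3 mg/kg in zymosan-induced peritonitis; mice killed 30 min after zymosan; LTC4 in peritoneal exudate measured by ELISA; two-tailed unpaired t-test of log data.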

Data set [15] concerns Mus musculus. The data set is described as follows: Antiinflammatory activity in zymosan-induced CD-1 mouse peritonitis model assessed as reduction in 5-LOX product level at 10 mg/kg, po preincubated with compound for 60 mins followed by zymosan addition and measured after 30 mins. In kind it is functional, organism-based. Particulars: time 90.0 min. The essentials: (§2)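 Oral dosing at 10 mg/kg in zymosan peritonitis; mice killed 30 min after zymosan. Peritoneal exudate lipid mediators and fatty acids profiled by UPLC-MS/MS, with LTC4 measured by ELISA; results expressed as fold change versus vehicle.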

The subject of data set [16] is Mus musculus. The data set can be described thus: Antiinflammatory activity in zymosan-induced CD-1 mouse peritonitis model assessed as reduction in LOX derived metabolites at 10 mg/kg, po preincubated with compound for 60 mins followed by zymosan addition and measured after 30 mins. Conditions: time 90.0 min. In kind it is functional, organism-based. Summed up:
as §2

Data set [17] relates to Mus musculus. The data set is described as follows: Antiinflammatory activity BALB/c mouse assessed as restoration of salbutamol-induced adrenergic bronchial relaxation at 10 mg/kg, po administered on day 0 and 7 and measured upto 21 days. In kind it is functional, organism-based. Conditions: time day <=21.

Calls of active or inactive are those of the source. The rule behind the calls is not given here.

Sequence of Prostaglandin G/H synthase 1 (Homo sapiens) (P23219 whole entry): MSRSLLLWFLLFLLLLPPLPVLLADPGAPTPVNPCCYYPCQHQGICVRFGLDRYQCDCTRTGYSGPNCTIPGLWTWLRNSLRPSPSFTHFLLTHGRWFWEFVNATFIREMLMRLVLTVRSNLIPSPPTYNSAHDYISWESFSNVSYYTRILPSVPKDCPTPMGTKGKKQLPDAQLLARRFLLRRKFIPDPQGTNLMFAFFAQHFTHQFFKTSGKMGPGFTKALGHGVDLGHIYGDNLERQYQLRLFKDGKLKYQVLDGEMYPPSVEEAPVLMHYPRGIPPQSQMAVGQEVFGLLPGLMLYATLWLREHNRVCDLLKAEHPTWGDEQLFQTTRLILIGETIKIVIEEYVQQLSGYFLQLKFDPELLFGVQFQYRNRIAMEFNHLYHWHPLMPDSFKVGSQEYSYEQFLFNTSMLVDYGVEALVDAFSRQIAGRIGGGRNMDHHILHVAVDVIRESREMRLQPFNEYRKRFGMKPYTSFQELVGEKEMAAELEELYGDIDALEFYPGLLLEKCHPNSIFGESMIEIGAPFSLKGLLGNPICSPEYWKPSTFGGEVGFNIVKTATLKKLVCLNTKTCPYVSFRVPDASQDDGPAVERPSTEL

As to `C/C(=C\CC/C(C)=C/CC[C@]1(C)CCc2c(C)c(O)c(C)c(C)c2O1)CCC=C(CO)CO`, the outcome in data set [1], in data set [9], in data set [11], in [12], in [13] and in data set [14] was Active. Further, the result in data set [15], in data set [16] and in data set [17] was Active. In data set [2], the concentration at 1 h stood at 30 nM. Moreover, the Stabilty entry in data set [3] is recorded as “Stable”. Moreover, the Drug metabolism result in [4] is given as “Metabolite_Detected”. In addition, in data set [5], the inhibition result is “Active”. Moreover, the inhibition entry in data set [6] and in data set [7] was “inactive” throughout. In [8], the Activity result is given as “Non-Toxic”. Besides, in data set [10], the result was inactive.
